Experiments:
Assay type in all cases: toxicity, cell-based
Fibroblast = experiment: Incucyte cell viability with human fibroblast; settings: 10 µM, compound concentration 10 uM; also: filed as whole numbers so only -1 and 0 and 1 occur
HEK-293T = experiment: Incucyte cell viability with HEK293T; settings: human, 10 µM, compound concentration 10 uM; also: filed as whole numbers so only -1 and 0 and 1 occur
U2OS = experiment: Multiplex assay against U2OS; settings: human
Procedure, shortened: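 Live cells were stained at seeding with Hoechst33342, BioTracker Green Microtubule Cytoskeleton Dye, MitoTracker Red and Annexin V Alexa Fluor 680, then imaged on a CQ1 microscope at 37°C and 5% CO2 after compound addition. CellPathfinder machine-learning gating split cells into Hoechst high-intensity objects or normal cells. Normal cells were split into healthy, pyknosed or fragmented nuclei, and pyknosed cells into mitotic or apoptotic. Tubulin, mitochondrial-mass and membrane-permeability phenotypes are per cents of healthy-nucleus cells.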

[1] = 0 h, replicate number 1, timepoint 0 hours
[2] = 6 h, replicate number 1, timepoint 6 hours
[3] = 12 h, replicate number 1, timepoint 12 hours
[4] = 18 h, replicate number 1, timepoint 18 hours
[5] = 24 h, replicate number 1, timepoint 24 hours
[6] = 12 h, 1 µM, compound concentration 1 uM, replicate 1
[7] = 12 h, 1 µM, compound concentration 1 uM, replicate 2
[8] = 12 h, 10 µM, compound concentration 10 uM, replicate 1
[9] = 12 h, 10 µM, compound concentration 10 uM, replicate 2
[10] = 24 h, 1 µM, compound concentration 1 uM, replicate 1
[11] = 24 h, 1 µM, compound concentration 1 uM, replicate 2

## CCCn1c(=O)c2[nH]c(C34CC5CC(CC3C5)C4)nc2n(CCC)c1=O [ROLOFYLLINE]
Fibroblast; [1]
  Growth Rate: 0
Fibroblast; [2]
  Growth Rate: 0
Fibroblast; [3]
  Growth Rate: 0
Fibroblast; [4]
  Growth Rate: 0
Fibroblast; [5]
  Growth Rate: 0
HEK-293T; [1]
  Growth Rate: 0
HEK-293T; [2]
  Growth Rate: 0
HEK-293T; [3]
  Growth Rate: 0
HEK-293T; [4]
  Growth Rate: 0
HEK-293T; [5]
  Growth Rate: 0
U2OS; [6]
  Population Apoptotic (%): 50%
  Population Fragmented Nuclei (%): 14%
  Population Healthy Nuclei (%): 77%
  Population Hoechst High Intensity Objects (%): 7%
  Population Membrane Permeable-Phenotype (%): 9%
  Population Mitochondria Different-Phenotype (%): 8%
  Population Mitotic Cells (%): 50%
  Population Normal (%): 92%
  Population Pyknosed Nuclei (%): 8%
  Population Tubulin-Different-Phenotype (%): 18%
  Total Cell Count: 123
U2OS; [7]
  Population Apoptotic (%): 71%
  Population Fragmented Nuclei (%): 4%
  Population Healthy Nuclei (%): 88%
  Population Hoechst High Intensity Objects (%): 3%
  Population Membrane Permeable-Phenotype (%): 12%
  Population Mitochondria Different-Phenotype (%): 15%
  Population Mitotic Cells (%): 28%
  Population Normal (%): 96%
  Population Pyknosed Nuclei (%): 7%
  Population Tubulin-Different-Phenotype (%): 20%
  Total Cell Count: 81
U2OS; [8]
  Population Apoptotic (%): 58%
  Population Fragmented Nuclei (%): 7%
  Population Healthy Nuclei (%): 76%
  Population Hoechst High Intensity Objects (%): 13%
  Population Membrane Permeable-Phenotype (%): 32%
  Population Mitochondria Different-Phenotype (%): 80%
  Population Mitotic Cells (%): 41%
  Population Normal (%): 86%
  Population Pyknosed Nuclei (%): 17%
  Population Tubulin-Different-Phenotype (%): 97%
U2OS; [9]
  Population Apoptotic (%): 55%
  Population Fragmented Nuclei (%): 13%
  Population Healthy Nuclei (%): 74%
  Population Hoechst High Intensity Objects (%): 3%
  Population Membrane Permeable-Phenotype (%): 46%
  Population Mitochondria Different-Phenotype (%): 73%
  Population Mitotic Cells (%): 44%
  Population Normal (%): 96%
  Population Pyknosed Nuclei (%): 12%
  Population Tubulin-Different-Phenotype (%): 100%
  Total Cell Count: 99
U2OS; [10]
  Population Apoptotic (%): 50%
  Population Fragmented Nuclei (%): 9%
  Population Healthy Nuclei (%): 74%
  Population Hoechst High Intensity Objects (%): 2%
  Population Membrane Permeable-Phenotype (%): 5%
  Population Mitochondria Different-Phenotype (%): 5%
  Population Mitotic Cells (%): 50%
  Population Normal (%): 97%
  Population Pyknosed Nuclei (%): 15%
  Population Tubulin-Different-Phenotype (%): 10%
  Total Cell Count: 136
U2OS; [11]
  Population Apoptotic (%): 40%
  Population Fragmented Nuclei (%): 7%
  Population Healthy Nuclei (%): 88%
  Population Hoechst High Intensity Objects (%): 5%
  Population Membrane Permeable-Phenotype (%): 6%
  Population Mitochondria Different-Phenotype (%): 11%
  Population Mitotic Cells (%): 60%
  Population Normal (%): 94%
  Population Pyknosed Nuclei (%): 4%

Reference: ChEMBL document CHEMBL4689842, “EUbOPEN Chemogenomics Library wave 1” (2021)
